In the library only some 1.2% were active in any assay of this set; here they are far more common.
ZTA DNA inh: counter-screen for EBNA-1 inhibitors: inhibitors of Epstein-Barr virus ZTA; P03206; ZTA-DNA binding, fluorescence polarization; inhibition, % at 11 µM; actives 0.15% (n = 320,000); AID 2234; in the data active = inhibition above about 33%
Target sequence (P03206 whole entry, looked up): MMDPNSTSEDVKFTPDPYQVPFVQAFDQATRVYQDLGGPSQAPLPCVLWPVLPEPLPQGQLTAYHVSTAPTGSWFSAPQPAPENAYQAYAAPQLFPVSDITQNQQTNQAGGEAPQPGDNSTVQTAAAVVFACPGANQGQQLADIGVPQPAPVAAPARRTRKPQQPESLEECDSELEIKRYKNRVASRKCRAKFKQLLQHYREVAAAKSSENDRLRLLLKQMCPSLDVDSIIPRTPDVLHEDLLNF
EBNA-1 inhibitor: EBNA-1 DNA-binding inhibitors, primary screen, biochemical, fluorescence polarization; inhibition, % at 14.8 µM; actives 0.34% (n = 300,000); AID 1950, 2009; in the data active = inhibition above about 28%
HCV core dimer: inhibitors of HCV core protein dimerization, primary screen, biochemical, TR-FRET, high-throughput | TR-FRET GST/Flag-core106 dimerization, 1536-well | inhibition, % at 5 µM | actives 0.33% (n = 300,000);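 active = inhibition above the mean of all tested compounds plus 3 SD, set per screening campaign, cut at about 45% in these data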
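System: GST-tagged and Flag-tagged HCV core protein residues 1-106 / Input: core106 proteins, GST 13.5 nM and Flag 17 nM / Buffer or medium: KF-containing HEPES buffer, pH 7.45, DTT, CHAPS, BSA / Probe or stimulus: Eu-anti-GST and XL665-anti-Flag labelled anti-tag antibodies / Schedule: 4 h, 22.5 °C incubation / Technique: TR-FRET 671 and 617 nm emission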
HCV NS3 hel inh: inhibitors of HCV NS3 helicase, primary screen, biochemical, Cy5 molecular beacon fluorescence; Hepatitis C virus NS3 helicase; NS3 helicase DNA unwinding; inhibition, % at 10.9 µM; actives 0.56% (n = 290,000); AID 1800, 2009;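 active = inhibition above the mean of all tested compounds plus 3 SD, set per campaign, cut at about 35% in these data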;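 also: 0% = DMSO wells and 100% = thioflavine S control wells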
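Measured by: Cy5 fluorescence, 0 and 60 min reads / Assay system: NS3 helicase fragment of HCV / Control set: low DMSO, high thioflavine S at 110 µM / Times: 1 h reaction at 25 °C, ATP-initiated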
NS3 hel confirm: HCV NS3 helicase inhibitors, retest, confirmation, biochemical, Cy5 molecular beacon fluorescence, triplicate. actives 31% (n = 1,600). NS3 helicase DNA unwinding. inhibition, % at 10.9 µM. shares compounds with HCV NS3 hel inh;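 active = inhibition above the mean of all tested compounds plus 3 SD, cutoff set per campaign, cut at about 36% in these data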
DNA FID counter: compounds displacing fluorescent DNA intercalator, artefact control for HCV NS3 helicase inhibitor project, biochemical, FID fluorescence, triplicate; actives 4% (n = 1,600); shares compounds with HCV NS3 hel inh; inhibition, % at 7.9 µM; DNA fluorescent intercalator displacement; in the data active = inhibition above about 37%;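 also: 0% = vehicle and 100% = reference compound; higher means more displacement of ethidium bromide from the DNA hairpin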
DNA FID DR: compounds displacing fluorescent intercalator from DNA, dose response, counter-screen for HCV NS3 helicase inhibitor project, biochemical, fluorescence | IC50, µM | fluorescent intercalator displacement from DNA | shares compounds with HCV NS3 hel inh | 120 tested, under 10 active | AID 2172, 2009; call rule not given here
* = called active by the depositor; i = inactive; . = no result given.

SMILES	ZTA DNA inh	EBNA-1 inhibitor	HCV core dimer	HCV NS3 hel inh	NS3 hel confirm	DNA FID counter	others
C=CCOc1cccc(/C=N/NC(=O)CC(=O)NC2CCCCC2)c1	12	2	5	-2	.	.
CCc1nccn1S(=O)(=O)c1cc(OC)ccc1OC	6	-7	11	-4	.	.
CCC(C)(C)C1CCC(NC(=O)c2ccc(S(=O)(=O)N3CCOCC3)cc2)CC1 (stereo not drawn)	-10	.	.	.	.	.
CC(=O)c1ccc(N(CC(=O)NC2CCCC2)C(=O)CNC(=O)c2cccs2)cc1	-3	-5	-7	37*	-8	-11
COc1cc(CC(CC(=O)O)CC(C)OCc2ccccc2)cc(OC)c1 (stereo not drawn)	0	-6	-8	39*	-12	-41
CC(=O)c1cccc(NC(=O)Nc2cccs2)c1	-12	0	-5	1	.	.
CN(Cc1cccs1)C(=O)/C=C/c1ccccc1[N+](=O)[O-]	-2	1	3	61*	-10	9
CC(C)CSC1=NSC2=NC(=O)/C(=C\c3cccs3)C(=N)N12	0	0	-2	37*	53*	12
Cc1ccc(C(CCN(Cc2ccccc2)C(=O)c2ccco2)c2ccco2)cc1 (stereo not drawn)	-1	4	38	54*	55*	-30	DNA FID DR=>79
CC1=C(C#N)C(=O)NC(=O)/C1=C\c1ccc(-c2ccc(C)cc2[N+](=O)[O-])o1	.	.	.	40*	63*	49*
CCCN1CCN(CCCNC(=O)c2cc3c(=O)[nH]c4ccccc4c3s2)CC1	9	-1	0	-1	.	.
O=C(C=C1SCCS1)/C=C/c1ccco1	2	8	32	38*	34	3
Cc1ccc2nc(NC(=O)COC(=O)CSc3nc(C)cc(C)n3)sc2c1	2	-2	2	1	.	.
Cc1sc(NC(=O)C2CCCCC2C(=O)O)c(C(N)=O)c1-c1ccc(C(C)C)cc1 (stereo not drawn)	9	0	14	39*	77*	-22
O=C(/C=C1\C(=O)Nc2ccccc21)/C=C1\C(=O)Nc2ccccc21	.	.	.	54*	9	29
Cc1cc(C)n2nc(SCC(=O)Nc3ccc(F)cc3)nc2n1	-1	-1	-4	51*	-12	3
Cc1ccc(NC(=O)CN2C(=O)N/C(=C/c3ccco3)C2=O)cc1	17	1	53*	39*	9	7
O=C1C(c2ccccc2)=[N+]([O-])c2ccccc21	-11	-3	-113	.	.	.
COC(=O)c1ccc(COc2ccc(/C=N/Nc3cccc(C(=O)O)c3)cc2)cc1	8	2	4	0	.	.
CCOC(=O)C1Nc2ccc(Br)cc2C2C=CCC12 (stereo not drawn)	24	3	50*	39*	26	-4
COc1ccccc1NCCC(=O)O	10	4	-2	0	.	.
Cc1sc2nc3c(SC(C)C(=O)O)cc(C(=O)c4ccccc4O)cn3c(=O)c2c1C (stereo not drawn)	22	15	18	45*	70*	56*
COc1cc(Br)c(-c2sc(Nc3ccccc3)n[n+]2-c2ccc(F)cc2)cc1OC	5	-4	-35	45*	13	-5
N#CCSc1ccccc1NC(=O)COc1ccc(-c2nnco2)cc1	-5	.	.	.	.	.
O=C(Nc1cccc([N+](=O)[O-])c1)NC1CCCCCCC1	.	.	.	-3	.	.
SMILES	ZTA DNA inh	EBNA-1 inhibitor	HCV core dimer	HCV NS3 hel inh	NS3 hel confirm	DNA FID counter	others
CC(OC(=O)c1cc(S(=O)(=O)N2CCOCC2)ccc1Br)C(=O)N1CCOCC1 (stereo not drawn)	-6	.	.	.	.	.
Cc1nn(CC(=O)NCc2ccc(-n3cccn3)cc2)c(C)c1[N+](=O)[O-]	5	7	-7	-9	.	.
CCC(=O)N1c2ccc(S(=O)(=O)NCCc3ccc(OC)c(OC)c3)cc2CC1C (stereo not drawn)	-7	-16	-7	6	.	.
CN(C)c1ccc(O)c2c1CC1CC3[C@@H](N(C)C)C(=O)C(C(N)=O)=C(O)[C@]3(O)C(=O)C1=C2O (stereo partly drawn)	-11	6	5	39*	36*	16	DNA FID DR=>79
O=C(N/N=C/c1cc(Cl)ccc1O)c1ccc(Br)cc1	0	-11	-7	3	.	.
CC1(C)Cc2c(c(-c3ccco3)nc3sc4c(NCCCO)ncnc4c23)CO1	-8	-2	2	60*	-21	-18
Cc1cc(C)nc(NS(=O)(=O)c2ccc(NC(=O)c3ccc(N4C(=O)CCC4=O)cc3)cc2)n1	-5	5	-14	60*	-21	12
Cc1ccc(N(C)S(=O)(=O)c2c[nH]c3ccc([N+](=O)[O-])cc23)cc1	5	-8	-4	-12	.	.
Cc1scc(C(=O)N/N=C/c2ccc([N+](=O)[O-])o2)c1C	-4	8	-6	43*	-12	9
CCC(=O)N1CCc2cc(S(=O)(=O)CCC(=O)Nc3ccc(OC)c(OC)c3)ccc21	-9	9	5	10	.	.
CCOC(=O)C(=CNc1cc(Cl)c(-c2ccco2)c(Cl)c1)C(=O)OCC	6	4	4	46*	-5	-20
CCOC(=O)N1CCC(NC(=O)c2cc(COc3ccccc3SC)on2)CC1	-4	3	13	-1	.	.
CC1(C)Cc2c(c(-c3ccco3)nc3sc4c(NCCN5CCOCC5)ncnc4c23)CO1	6	2	4	23	.	.
CNC(=O)NC(=O)CSc1cccc(C(F)(F)F)c1	4	-2	2	-2	.	.
COc1ccc(OC(=O)COc2ccc(Cl)cc2)cc1	2	4	11	-3	.	.
COc1cccc(-c2c(-c3cc(OC)cc(OC)c3)n(C)c3ccc(-c4cccc5[nH]ccc45)cc23)c1	-3	.	.	.	.	.
CCOC(=O)c1sc2nc3c(SCC(=O)O)cc(C(=O)c4cc(F)ccc4O)cn3c(=O)c2c1C	10	4	21	36*	52*	65*
Cc1ccc(/C=C/C(=O)c2ccccc(=O)c2O)cc1C	12	13	11	40*	85*	17	DNA FID DR=>79
O=C(O)CCC(=O)N1N=C(c2c(-c3ccccc3)c3cc(Cl)ccc3[nH]c2=O)CC1c1ccco1 (stereo not drawn)	-2	-6	-2	41*	48*	-17
CCc1cc2cc(C)ccc2nc1SCC(=O)NC1CCCC1	-11	-3	1	55*	1	-14
